The results in this text go back to ChEMBL document CHEMBL2440111, “Overcoming doxorubicin-resistance in the NCI/ADR-RES model cancer cell line by novel anthracene-9,10-dione derivatives” (Bioorg Med Chem Lett, 2013).

Assay [1] deals with MIA PaCa-2. The experiment in a line: Antiproliferative activity against human MIAPaCa2 cells at 20 uM after 72 hrs by MTT assay. The following applies: MIA PaCa-2, 72 h. It is filed as functional. A digest of the protocol:
(§1)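 Each cell line in the panel was treated with 20 µM compound, with doxorubicin as reference. Exponentially growing cells were grown at 37 °C in 5% CO2. MTT read-out served as a surrogate of viable cell number, expressed as % inhibition versus an untreated control. Values are mean ± SD of three independent experiments.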

For assay [2], the system named is U2OS. The experiment in a line: Antiproliferative activity against human U2OS cells at 20 uM after 72 hrs by MTT assay. It is filed as functional. A digest of the protocol: as §1
Assay [3] relates to NCI/ADR-RES. The experiment in a line: Antiproliferative activity against human NCI/ADR-RES cells at 20 uM after 72 hrs by MTT assay. It is filed as functional. A digest of the protocol: as §1
Assay [4] concerns LNCaP. The experiment in a line: Antiproliferative activity against human LNCAP cells at 20 uM after 72 hrs by MTT assay. It is filed as functional. A digest of the protocol: as §1
Assay [5] is described as follows: Antiproliferative activity against human […] cells at 20 uM after 72 hrs by MTT assay. It is filed as functional. A digest of the protocol:
as §1

Assay [6] is described as follows: Antiproliferative activity against human Caov3 cells at 20 uM after 72 hrs by MTT assay. The assay is classed as functional. The following applies: Caov-3, 72 h. A digest of the protocol:
as §1

For assay [7], the system named is PC-3. Description: Antiproliferative activity against human PC3 cells at 20 uM after 72 hrs by MTT assay. The assay is classed as functional. To be noted: PC-3, 72 h. A digest of the protocol: as §1
Assay [8] has as its system OVCAR-8. Description: Antiproliferative activity against human OVCAR8 cells at 20 uM after 72 hrs by MTT assay. The following applies: OVCAR-8, 72 h. The assay is classed as functional. A digest of the protocol:
as §1

The subject of assay [9] is BXPC-3. The experiment in a line: Antiproliferative activity against human BxPC3 cells at 20 uM after 72 hrs by MTT assay. It is filed as functional. To be noted: BXPC-3, 72 h. A digest of the protocol: as §1
Assay [10] concerns OVCAR-8. The experiment in a line: Antiproliferative activity against human OVCAR8 cells at 20 uM after 72 hrs by MTT assay in presence of N-acetylcysteine. The assay is classed as functional, cell-based.
Assay [11] deals with DU-145. Description: Antiproliferative activity against human DU145 cells at 20 uM after 72 hrs by MTT assay. It is filed as functional. The following applies: DU-145, 72 h. A digest of the protocol:
as §1

In assay [12] the test system is BXPC-3. The experiment in a line: Antiproliferative activity against human BxPC3 cells after 72 hrs by MTT assay. The assay is classed as functional, cell-based. The following applies: BXPC-3, 72 h. A digest of the protocol: (§2)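 Cells kept in exponential growth at 37 °C in humidified 5% CO2 with 2 mM L-glutamine, mycoplasma-checked. Compounds were applied over a dose range and viability was read by MTT relative to an untreated control. IC50 is the concentration giving a 50% decrease in viability. Values are mean ± SD of three independent experiments.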

Assay [13] relates to MIA PaCa-2. Description: Antiproliferative activity against human MIAPaCa2 cells after 72 hrs by MTT assay. It is filed as functional, cell-based. The following applies: MIA PaCa-2, 72 h. A digest of the protocol:
as §2

In assay [14] the test system is U2OS. Description: Antiproliferative activity against human U2OS cells after 72 hrs by MTT assay. The assay is classed as functional, cell-based. A digest of the protocol: as §2
In assay [15] the test system is OVCAR-8. The experiment in a line: Antiproliferative activity against human OVCAR8 cells after 72 hrs by MTT assay. To be noted: OVCAR-8, 72 h. The assay is classed as functional, cell-based. A digest of the protocol:
as §2

Assay [16] relates to NCI/ADR-RES. Description: Antiproliferative activity against human NCI/ADR-RES cells at 20 uM after 72 hrs by MTT assay in presence of N-acetylcysteine. The assay is classed as functional. A digest of the protocol:
(§3)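 NCI/ADR-RES cells were pretreated for 2 h with 5 mM N-acetylcysteine or glutathione. Compound at 20 µM was then added for 72 h, with doxorubicin as positive control. Percent inhibition was measured by MTT.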

Assay [17] in a line: Antiproliferative activity against human […] cells after 72 hrs by MTT assay. The assay is classed as functional, cell-based. A digest of the protocol:
as §2

The test system of assay [18] is NCI/ADR-RES. Description: Antiproliferative activity against human NCI/ADR-RES cells at 20 uM after 72 hrs by MTT assay in presence of glutathione. The assay is classed as functional. A digest of the protocol: as §3
Assay [19] is described as follows: Antiproliferative activity against human Caov3 cells after 72 hrs by MTT assay. The following applies: Caov-3, 72 h. The assay is classed as functional, cell-based. A digest of the protocol:
as §2

For assay [20], the system named is NCI/ADR-RES. Description: Inhibition of colony formation in human NCI/ADR-RES cells after 24 hrs. The assay is classed as functional, cell-based. A digest of the protocol: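 NCI/ADR-RES cells were seeded at 100 cells/well and left to attach overnight. Serial compound dilutions were applied for 24 h, then washed out. Colonies grew in drug-free medium for 8-10 days and were fixed with 1% glutaraldehyde and stained with 2% crystal violet, 30 min each. Colonies were imaged and counted versus untreated control; values are means of ≥3 independent experiments.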

Assay [21] concerns PC-3. Description: Antiproliferative activity against human PC3 cells after 72 hrs by MTT assay. The assay is classed as functional, cell-based. To be noted: PC-3, 72 h. A digest of the protocol:
as §2

For assay [22], the system named is OVCAR-8. Description: Antiproliferative activity against human OVCAR8 cells at 20 uM after 72 hrs by MTT assay in presence of glutathione. It is filed as functional, cell-based.
The subject of assay [23] is LNCaP. Description: Antiproliferative activity against human LNCAP cells after 72 hrs by MTT assay. It is filed as functional, cell-based. A digest of the protocol:
as §2

The test system of assay [24] is DU-145. The experiment in a line: Antiproliferative activity against human DU145 cells after 72 hrs by MTT assay. The assay is classed as functional, cell-based. To be noted: DU-145, 72 h. A digest of the protocol:
as §2

Assay [25] deals with NCI/ADR-RES. Description: Antiproliferative activity against human NCI/ADR-RES cells after 72 hrs by MTT assay. It is filed as functional, cell-based. A digest of the protocol:
as §2

Activity calls are given as the source filed them. The calls are words filed in the database; no cut-off is given here. Some results are limits rather than exact numbers.

In the case of `Cc1ccc(S(=O)(=O)Oc2ccc(OCCOCCOCCO)c3c2C(=O)c2ccccc2C3=O)cc1`, the inhibition at 20 µM in assay [1] is 53.4%; in [2], 44.2%; in assay [3] it was 20.4%; in assay [4], 24.5%; in assay [5] it was 46.9%; in [6], 47.3%. Also, the inhibition at 20 µM in [7] came out at 16.6%; in [8], 13.1%; in assay [9], 15.3%; in assay [11] it was 16.8%. For the same molecule, the inhibition entry in assay [10] was “Active”.
For `Cc1ccc(S(=O)(=O)Oc2ccc(NCc3ccc(Cl)cc3)c3c2C(=O)c2ccccc2C3=O)cc1`, the inhibition at 20 µM was 80.6% in [1]; 66.1% in assay [2]; 80.4% in assay [3]; 79.9% in [4]; over 60% in assay [16]; 63.5% in assay [5]. In addition, the inhibition at 20 µM is over 60% in assay [18]; 84.6% in assay [6]; 81.2% in assay [7]; 64.4% in assay [8]; 85.2% in assay [9]; 69.1% in [11]. The IC50 in [12] was 2400 nM; in [13], 4500 nM; in assay [14] it was 4800 nM; in [15], 4400 nM; in [17], 4000 nM; in [19] it was 2500 nM. Besides, the IC50 in assay [21] was over 20000 nM; in assay [23] it was 2400 nM; in assay [24], 6500 nM; in assay [25], 2200 nM. The inhibition entry in assay [20] was “Dose-dependent effect”. The inhibition entry in assay [10] and in [22] was “Active” each time.
Turning to `O=C1c2ccccc2C(=O)c2c(OCCOCCOCCO)ccc(OCCOCCOCCO)c21`, the inhibition at 20 µM in assay [1] turned out to be 36.1%; in [2], 11.1%; in assay [3] it was 41.5%; in assay [4] it was 38.2%; in assay [5], 6.4%; in assay [6], 16.3%. Moreover, the inhibition at 20 µM is 16.4% in assay [7], 37.4% in assay [8], 17.5% in assay [9] and 17.7% in assay [11].
Take `COc1ccc(CNc2ccc(OS(=O)(=O)c3ccc(C)cc3)c3c2C(=O)c2ccccc2C3=O)cc1`: the inhibition at 20 µM in assay [1] is 81.4%; in [2] it was 59.8%; in assay [3], 77.8%; in assay [4] it was 78.7%; in assay [16], over 60%; in [5] it was 53.3%. Also, the inhibition at 20 µM in [18] is over 60%; in assay [6], 83.1%; in assay [7], 46.2%; in [8], 58.2%; in assay [9], 91.5%; in assay [11], 62.2%. Also, the half-inhibitory concentration (IC50) in [12] is 600 nM; in assay [13] it was 1900 nM; in assay [14], 4500 nM; in assay [15], 8000 nM; in [17], over 20000 nM; in [19], 1800 nM. Moreover, the IC50 in assay [21] amounted to 8000 nM; in assay [23] it was 900 nM; in assay [24] it was 2200 nM; in assay [25] it was 1200 nM. In assay [20], the inhibition result is “Dose-dependent effect”. In addition, the inhibition result in assay [10] and in assay [22] was “Active” throughout.
